# Assay results taken from ChEMBL document CHEMBL2021842, “COMPARE analysis of the toxicity of an iminoquinone derivative of the imidazo[5,4-f]benzimidazoles with NAD(P)H:quinone oxidoreductase 1 (NQO1) activity and computational docking of quinones as NQO1 substrates” (Bioorg Med Chem, 2012).
# Legend:
# Format in all cases: functional
# DU-145 = experiment: Growth inhibition of human DU145 cells
# In short: (§1)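 NCI DTP 60-cell-line screen, second stage: five-dose testing across the human tumour panel. GI₅₀ taken as the concentration needed to inhibit cell growth by 50% in each cell line.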
# NCI-H522 = experiment: Growth inhibition of human NCI-H522 cells
# In short: (§2)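 Part of the NCI DTP 60-cell-line panel. After the single-dose stage, cells were tested at five doses. Read-out is the GI50, the concentration giving 50% inhibition of cell growth, derived for each cell line.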
# T47D = experiment: Growth inhibition of human T47D cells
# In short: (§3)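 This is the second, five-dose stage of the NCI DTP 60-cell-line screen. GI50 is the concentration that inhibits cell growth by 50%, derived for each cell line.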
# CAKI-1 = experiment: Growth inhibition of human Caki1 cells; in short: as §1
# OVCAR-5 = experiment: Growth inhibition of human OVCAR5 cells; in short: as §2
# OVCAR-4 = experiment: Growth inhibition of human OVCAR4 cells assessed as cell growth at 10 uM relative to untreated control; settings: read-out: Activity
# In short: (§4)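 First stage of the NCI DTP 60 human tumour cell-line screen. Cells were exposed to a single dose of 10 µM. Output is reported as growth % relative to control.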
# SK-MEL-2 = experiment: Growth inhibition of human SK-MEL-2 cells; in short: as §2
# MCF7 [1] = experiment: Growth inhibition of human MCF7 cells assessed as cell growth at 10 uM relative to untreated control; settings: read-out: Activity; in short: as §4
# HL-60(TB) [2] = experiment: Growth inhibition of human HL-60(TB) cells assessed as cell growth at 10 uM relative to untreated control; settings: read-out: Activity
# In short: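 NCI DTP NCI-60 screen, first stage: a single dose applied to 60 human tumour cell lines from nine tissue types. Output is reported as growth %.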
# A498 = experiment: Growth inhibition of human A498 cells assessed as cell growth at 10 uM relative to untreated control; settings: read-out: Activity
# In short: (§5)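 NCI DTP 60-cell-line screen, first stage: a single 10 µM dose of compound given to the human tumour panel. Result reported as percent growth relative to control, on a mean growth graph.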
# MDA-MB-468 = experiment: Growth inhibition of human MDA-MB-468 cells; in short: as §2
# HCT-116 [3] = experiment: Growth inhibition of human HCT116 cells assessed as cell growth at 10 uM relative to untreated control; settings: read-out: Activity; in short: as §5
# HOP-62 [4] = experiment: Growth inhibition of human HOP62 cells assessed as cell growth at 10 uM relative to untreated control; settings: read-out: Activity; in short: as §5
# OVCAR-3 [5] = experiment: Growth inhibition of human OVCAR3 cells assessed as cell growth at 10 uM relative to untreated control; settings: read-out: Activity; in short: as §4
# MDA-MB-435 = experiment: Growth inhibition of human MDA-MB-435 cells; in short: as §2
# HCC 2998 = experiment: Growth inhibition of human HCC2998 cells assessed as cell growth at 10 uM relative to untreated control; settings: read-out: Activity; in short: as §5
# HOP-62 [6] = experiment: Growth inhibition of human HOP62 cells; in short: as §1
# A549 [7] = experiment: Growth inhibition of human A549 cells assessed as cell growth at 10 uM relative to untreated control; settings: read-out: Activity; in short: as §5
# HCT-15 [8] = experiment: Growth inhibition of human HCT15 cells assessed as cell growth at 10 uM relative to untreated control; settings: read-out: Activity; in short: as §5
# HL-60(TB) [9] = experiment: Growth inhibition of human HL-60(TB) cells
# In short: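 NCI DTP NCI-60 screen, second stage: five-dose testing across 60 human tumour cell lines from nine tissue types. GI50 is the concentration that inhibits cell growth by 50%, obtained for each cell line.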
# UACC-62 = experiment: Growth inhibition of human UACC62 cells assessed as cell growth at 10 uM relative to untreated control; settings: read-out: Activity
# In short: (§6)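 This is the first stage of the NCI DTP 60-human-tumour-cell-line screen, covering nine tissue types. Cells receive a single dose of the test compound, and the output is reported as mean growth %.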
# 786-0 = experiment: Growth inhibition of human 786-0 cells; in short: as §1
# OVCAR-8 = experiment: Growth inhibition of human OVCAR8 cells; in short: as §2
# NCI-H23 [10] = experiment: Growth inhibition of human NCI-H23 cells assessed as cell growth at 10 uM relative to untreated control; settings: read-out: Activity; in short: as §4
# NCI-H460 = experiment: Growth inhibition of human NCI-H460 cells; in short: as §2
# IGROV-1 [11] = experiment: Growth inhibition of human IGROV1 cells; in short: as §1
# RXF 393 = experiment: Growth inhibition of human RXF393 cells assessed as cell growth at 10 uM relative to untreated control; settings: read-out: Activity; in short: as §4
# [12] = Growth inhibition of human Hs 578T cells assessed as cell growth at 10 uM relative to untreated control; settings: read-out: Activity; in short: as §5
# KM12 = experiment: Growth inhibition of human KM12 cells assessed as cell growth at 10 uM relative to untreated control; settings: read-out: Activity; in short: as §5
# SF-295 = experiment: Growth inhibition of human SF295 cells assessed as cell growth at 10 uM relative to untreated control; settings: read-out: Activity; in short: as §4
# A549 [13] = experiment: Growth inhibition of human A549 cells; in short: as §1
# HCT-116 [14] = experiment: Growth inhibition of human HCT116 cells; in short: as §1
# SW-620 = experiment: Growth inhibition of human SW620 cells; in short: as §3
# SR = experiment: Growth inhibition of human SR cells assessed as cell growth at 10 uM relative to untreated control; settings: read-out: Activity; in short: as §6
# Malme-3M = experiment: Growth inhibition of human MALME-3M cells; in short: as §1
# LOX IMVI = experiment: Growth inhibition of human LOXIMVI cells assessed as cell growth at 10 uM relative to untreated control; settings: read-out: Activity; in short: as §5
# SNB-19 = experiment: Growth inhibition of human SNB19 cells; in short: as §3
# OVCAR-3 [15] = experiment: Growth inhibition of human OVCAR3 cells; in short: as §2
# MCF7 [16] = experiment: Growth inhibition of human MCF7 cells; in short: as §2
# UO-31 = experiment: Growth inhibition of human UO31 cells assessed as cell growth at 10 uM relative to untreated control; settings: read-out: Activity; in short: as §6
# HCT-15 [17] = experiment: Growth inhibition of human HCT15 cells; in short: as §1
# NCI/ADR-RES = experiment: Growth inhibition of human NCI/ADR-RES cells; in short: as §2
# K562 = experiment: Growth inhibition of human K562 cells; in short: as §1
# [18] = Growth inhibition of human […] cells assessed as cell growth at 10 uM relative to untreated control; settings: read-out: Activity; in short: as §4
# NCI-H23 [19] = experiment: Growth inhibition of human NCI-H23 cells; in short: as §2
# SN12C = experiment: Growth inhibition of human SN12C cells; in short: as §3
# SK-MEL-5 = experiment: Growth inhibition of human SK-MEL-5 cells; in short: as §2
# HOP-92 = experiment: Growth inhibition of human HOP92 cells; in short: as §1
# COLO 205 = experiment: Growth inhibition of human COLO205 cells; in short: as §1
# MDA-MB-231 = experiment: Growth inhibition of human MDA-MB-231 cells; in short: as §2
# NCI-H322M = experiment: Growth inhibition of human NCI-H322M cells assessed as cell growth at 10 uM relative to untreated control; settings: read-out: Activity; in short: as §4
# HT-29 = experiment: Growth inhibition of human HT-29 cells assessed as cell growth at 10 uM relative to untreated control; settings: read-out: Activity; in short: as §5
# IGROV-1 [20] = experiment: Growth inhibition of human IGROV1 cells assessed as cell growth at 10 uM relative to untreated control; settings: read-out: Activity; in short: as §5
compound,measurement,setting,value
N=C1c2nc3n(c2C(=O)c2nc4n(c21)CCCC4)CCCC3,GI50,DU-145,1.41 µM
same,GI50,NCI-H522,4.57 µM
same,GI50,T47D,17.4 µM
same,GI50,CAKI-1,15.5 µM
same,GI50,OVCAR-5,2.63 µM
same,growth at 10 µM,OVCAR-4,96.2%
same,GI50,SK-MEL-2,38 µM
same,growth at 10 µM,MCF7 [1],-6.98%
same,growth at 10 µM,HL-60(TB) [2],96.3%
same,growth at 10 µM,A498,52%
same,GI50,MDA-MB-468,14.8 µM
same,growth at 10 µM,HCT-116 [3],65.8%
same,growth at 10 µM,HOP-62 [4],52.3%
same,growth at 10 µM,OVCAR-3 [5],98.4%
same,GI50,MDA-MB-435,0.245 µM
same,growth at 10 µM,HCC 2998,87.3%
same,GI50,HOP-62 [6],2.45 µM
same,growth at 10 µM,A549 [7],-30.6%
same,growth at 10 µM,HCT-15 [8],6.18%
same,GI50,HL-60(TB) [9],23.4 µM
same,growth at 10 µM,UACC-62,-85.1%
same,GI50,786-0,44.7 µM
same,GI50,OVCAR-8,31.6 µM
same,growth at 10 µM,NCI-H23 [10],-70.4%
same,GI50,NCI-H460,1.62 µM
same,GI50,IGROV-1 [11],42.7 µM
same,growth at 10 µM,RXF 393,94.8%
same,growth at 10 µM,[12],-28.6%
same,growth at 10 µM,KM12,66.7%
same,growth at 10 µM,SF-295,-85.7%
same,GI50,A549 [13],2.04 µM
same,GI50,HCT-116 [14],19.5 µM
same,GI50,SW-620,3.72 µM
same,growth at 10 µM,SR,69.5%
same,GI50,Malme-3M,1.86 µM
same,growth at 10 µM,LOX IMVI,-68%
same,GI50,SNB-19,2.57 µM
same,GI50,OVCAR-3 [15],20.4 µM
same,GI50,MCF7 [16],1.86 µM
same,growth at 10 µM,UO-31,46.9%
same,GI50,HCT-15 [17],2.63 µM
same,GI50,NCI/ADR-RES,35.5 µM
same,GI50,K562,20.4 µM
same,growth at 10 µM,[18],82.2%
same,GI50,NCI-H23 [19],1.38 µM
same,GI50,SN12C,1.7 µM
same,GI50,SK-MEL-5,1.2 µM
same,GI50,HOP-92,43.7 µM
same,GI50,COLO 205,1.86 µM
same,GI50,MDA-MB-231,39.8 µM
same,growth at 10 µM,NCI-H322M,27.7%
same,growth at 10 µM,HT-29,-13.7%
O=C1c2nc3n(c2C(=O)c2nc4n(c21)CCCC4)CCCC3,growth at 10 µM,OVCAR-4,100%
same,growth at 10 µM,MCF7 [1],101%
same,growth at 10 µM,HL-60(TB) [2],107%
same,growth at 10 µM,A498,99.9%
same,growth at 10 µM,HCT-116 [3],96.8%
same,growth at 10 µM,HOP-62 [4],112%
same,growth at 10 µM,OVCAR-3 [5],97%
same,growth at 10 µM,HCC 2998,88.3%
same,growth at 10 µM,A549 [7],99.7%
same,growth at 10 µM,HCT-15 [8],103%
same,growth at 10 µM,UACC-62,99.8%
same,growth at 10 µM,NCI-H23 [10],100%
same,growth at 10 µM,RXF 393,107%
same,growth at 10 µM,[12],102%
same,growth at 10 µM,KM12,92.1%
same,growth at 10 µM,SF-295,87.9%
same,growth at 10 µM,SR,101%
same,growth at 10 µM,LOX IMVI,96.1%
same,growth at 10 µM,IGROV-1 [20],107%
same,growth at 10 µM,UO-31,90.9%
same,growth at 10 µM,[18],97.6%
same,growth at 10 µM,NCI-H322M,106%
same,growth at 10 µM,HT-29,104%
